From ChEMBL document CHEMBL2396514, “Optimization of novel nipecotic bis(amide) inhibitors of the Rho/MKL1/SRF transcriptional pathway as potential anti-metastasis agents” (Bioorg Med Chem Lett, 2013)
In brackets after ≈: the same amount, converted by molar mass.

Columns and labels:
PC-3 [1] = assay: Antimetastatic activity against human PC3 cells after 24 hrs by scratch wound assay; format: functional, cell-based; conditions: PC-3, 24 h
Method in brief: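 PC-3 cells (5.0×10^5) were grown to confluence in DMEM with 10% FBS and scratched after 24 h. Medium was switched to DMEM with 0.5% FBS containing compound at various concentrations or 0.1% DMSO. Wounds were imaged at 0 h, then fixed (10% formalin) and crystal-violet stained at 24 h. Migration = initial minus 24 h wound area, normalized to DMSO. IC50 was taken from dose-response curves.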

[2] = Kinetic solubility of the compound; format: physicochemical; conditions: read-out: Kinetic_solubility
PC-3 [3] = assay: Antimetastatic activity against human PC3 cells at 10 uM after 24 hrs by scratch wound assay; format: functional; conditions: PC-3, 24 h
Method in brief: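 Confluent PC-3 monolayers (5.0×10^5 cells plated, DMEM with 10% FBS) were scratched 24 h after plating. Cells were then exposed to compound at 10 μM, or 0.1% DMSO, in DMEM with 0.5% FBS. Wounds were imaged at 0 h and after 24 h (formalin-fixed, crystal violet-stained). Wound-area closure was quantified and expressed as percent inhibition relative to DMSO control.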

[4] = Cytotoxicity against human PC3 cells at 100 uM by WST1 assay; format: cell-based, PC-3; conditions: read-out: INH
Method in brief: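 Read-out was inhibition of mitochondrial WST-1 reduction in PC-3 cells transiently transfected with an SRE.L luciferase reporter. Compound was tested at 100 μM. Values are the mean of n = 3 independent experiments.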

[5] = Cytotoxicity against human SK-MEL-147 cells by WST1 assay; format: cell-based
Method in brief: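 WST-1 reduction was measured in SK-Mel-147 melanoma cells transiently transfected for the RhoC-SRE.L luciferase reporter assay.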

Mus musculus [6] = assay: Toxicity in mouse assessed as organism survival at 10 to 100 mg/kg/day, ip after 5 days; format: organism-based; design: route intraperitoneal; conditions: in vivo, 120 h
Method in brief: (§1)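 5-day tolerability study in mice, doses of 10, 20, 50 and 100 mg/kg/day given intraperitoneally, 3 mice per dose. Animals sacrificed on day 8, then body weight recorded, blood collected, and internal organs dissected, weighed and examined for abnormalities. Behaviour observed and survival tracked over the dosing period.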

Mus musculus [7] = assay: Toxicity in mouse assessed as increase in liver weight at 10 to 100 mg/kg/day, ip administered for 5 days measured on day 8; format: organism-based; design: route intraperitoneal; conditions: in vivo, 120 h; method in brief: as §1

| Compound | inhibition at 10 µM (PC-3 [3]) [%] | cytotoxicity at 100 µM [4] [%] | also measured |
| --- | --- | --- | --- |
| O=C(Nc1ccc(Cl)cc1)C1CCCN(C(=O)c2cccc(-c3cccs3)c2)C1 (centres undefined) | 70 | 4 | IC50 (PC-3 [1]): […]; solubility kinetic [2]: 1.36 µg/mL (≈ 3.2 µM) |
| O=C(Nc1ccc(Cl)cc1)C1CCCN(C(=O)c2ccc(-c3ccco3)cc2)C1 (centres undefined) | – | 6 | – |
| O=C(Nc1cccc(OCc2ccccn2)c1)C1CCCN(C(=O)c2cc(C(F)(F)F)cc(C(F)(F)F)c2)C1 (centres undefined) | – | 15 | – |
| O=C(Nc1ccc(Cl)nc1)C1CCCN(C(=O)c2cc(C(F)(F)F)cc(C(F)(F)F)c2)C1 (centres undefined) | – | 25 | – |
| O=C(Nc1ccc(Cl)cc1)C1CCCN(C(=O)c2cccc(-c3ccco3)c2)C1 (centres undefined) | 70 | – | Activity [5]: Non-toxic; Activity (Mus musculus [6]): Non-toxic; Activity (Mus musculus [7]): Toxic; IC50 (PC-3 [1]): 4.2 µM; solubility kinetic [2]: 3.09 µg/mL (≈ 7.56 µM) |
| O=C(Nc1ccc(Cl)cc1)C1CCCN(C(=O)c2cccc(-c3nccs3)c2)C1 (centres undefined) | – | 32 | – |
| Cc1nc(-c2cccc(C(=O)N3CCCC(C(=O)Nc4ccc(Cl)cc4)C3)c2)cs1 (centres undefined) | – | 1 | – |
| CS(=O)(=O)Nc1cccc(C(=O)N2CCCC(C(=O)Nc3ccc(Cl)cc3)C2)c1 (centres undefined) | – | 3 | – |
| CS(=O)(=O)c1cccc(C(=O)N2CCCC(C(=O)Nc3ccc(Cl)cc3)C2)c1 (centres undefined) | – | 2 | – |
| CC(=O)Nc1cccc(C(=O)N2CCCC(C(=O)Nc3ccc(Cl)cc3)C2)c1 (centres undefined) | – | 4 | – |
| O=C(Nc1cccc(Oc2ccccc2)c1)C1CCCN(C(=O)c2cc(C(F)(F)F)cc(C(F)(F)F)c2)C1 (centres undefined) | < 30 | 1 | solubility kinetic [2]: 3.22 µg/mL (≈ 6 µM) |
| O=C(Nc1cccc(Cc2ccccc2)c1)C1CCCN(C(=O)c2cc(C(F)(F)F)cc(C(F)(F)F)c2)C1 (centres undefined) | < 30 | – | solubility kinetic [2]: 1.89 µg/mL (≈ 3.54 µM) |
| O=C(Nc1cccc(OCCc2ccccn2)c1)C1CCCN(C(=O)c2cc(C(F)(F)F)cc(C(F)(F)F)c2)C1 (centres undefined) | < 30 | 5 | – |
| O=C(Nc1cccc(S(=O)(=O)N2CCCC2)c1)C1CCCN(C(=O)c2cc(C(F)(F)F)cc(C(F)(F)F)c2)C1 (centres undefined) | < 30 | – | – |
| Cc1nc(-c2cccc(NC(=O)C3CCCN(C(=O)c4cc(C(F)(F)F)cc(C(F)(F)F)c4)C3)c2)cs1 (centres undefined) | 42 | 1 | – |
| C=Cc1cccc(NC(=O)C2CCCN(C(=O)c3cc(C(F)(F)F)cc(C(F)(F)F)c3)C2)c1 (centres undefined) | – | 1 | – |
| O=C(Nc1cccc(-c2cnco2)c1)C1CCCN(C(=O)c2cc(C(F)(F)F)cc(C(F)(F)F)c2)C1 (centres undefined) | – | 9 | – |
| O=C(Nc1cccc([N+](=O)[O-])c1)C1CCCN(C(=O)c2cc(C(F)(F)F)cc(C(F)(F)F)c2)C1 (centres undefined) | – | 9 | – |
| O=C(Nc1cccc(CN2CCCC2)c1)C1CCCN(C(=O)c2cc(C(F)(F)F)cc(C(F)(F)F)c2)C1 (centres undefined) | – | 51 | – |
| O=C(Nc1ccc(Cl)cc1)C1CCCN(C(=O)c2cc(C(F)(F)F)cc(C(F)(F)F)c2)C1 (centres undefined) | 22 | 14 | IC50 (PC-3 [1]): 17 µM; solubility kinetic [2]: 4.5 µg/mL (≈ 9.4 µM) |
| O=C(CCNC(=O)c1cc(C(F)(F)F)cc(C(F)(F)F)c1)Nc1ccc(Cl)cc1 | < 10 | – | solubility kinetic [2]: 2.21 µg/mL (≈ 5.04 µM) |
| C[C@@H](N)[C@H]1CC[C@H](C(=O)Nc2ccncc2)CC1 [Y-27632] | – | – | IC50 (PC-3 [1]): 28 µM |
